Like-named read-outs stand apart in the source and are kept apart here.
Assays:
[1] = Study A: caffeine clearance in smokers and nonsmokers; type: in vivo, human; settings: for Caffeine plasma clearance CL/F: 200 mg oral caffeine, geometric mean
Outline: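 A 200 mg oral caffeine capsule was given on day 6 after an overnight fast of ≥10 h, with a methylxanthine-free diet for ≥1 week before and during the study. Plasma caffeine and paraxanthine were sampled predose and at 0.5–12 h. LC-MS/MS, LLOQ 20 ng/mL. Noncompartmental CL/F. ANOVA on ln-transformed data with cohort as fixed effect; smoker/nonsmoker geometric means.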

[2] = system: CYP3A4; settings: in vitro; earlier data, no reference given; cited from earlier work
[3] = Study A safety assessment; type: in vivo, human
Outline: (§1)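 Safety was monitored by adverse-event reporting, physical examination, vital signs, 12-lead ECG and clinical laboratory tests. Concomitant medications and AEs were recorded from signing of the consent form until a follow-up safety telephone call. SAEs made known within 28 days after the last investigational dose were also recorded, as were later SAEs suspected to be related.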

[4] = cited from earlier work
[5] = healthy adult men; cited from earlier work
[6] = Study B; type: in vivo, human; settings: for AUC(0-inf) / Cmax / Vd/F / half-life / Tmax: male, human, plasma; for Cmax / Vd/F / half-life / CL/F: geometric mean (geometric CV%); for Vd/F: Vz/F; for Tmax: median (minimum, maximum)
[7] = Study A; type: in vivo, human; settings: for Cmax / Vd/F / half-life / Tmax: male, human, plasma, oral, 4 mg; for Cmax / Vd/F / half-life / CL/F: geometric mean (geometric CV%); for Vd/F: Vz/F; for Tmax: median (minimum, maximum)
[8] = cited from earlier work; remark: listed apart in the source
[9] = system: CYP1A2; settings: in vitro; earlier data, no reference given; cited from earlier work
[10] = system: CYP2C19; settings: in vitro; earlier data, no reference given; cited from earlier work
[11] = Study B safety assessment; type: in vivo, human
Outline: as §1

[12] = system: CYP2D6; settings: in vitro; earlier data, no reference given; cited from earlier work
[13] = oral, 4 mg, pomalidomide 4 mg administered alone
[14] = oral, 4 mg, pomalidomide 4 mg administered with fluvoxamine
[15] = with fluvoxamine compared with alone
[16] = smokers compared with nonsmokers
[17] = multiple dose, 0.5- to 2-mg dose range

**Q.** With `Cn1c(=O)c2c(ncn2C)n(C)c1=O` [caffeine] as the molecule, how does the “Caffeine plasma clearance CL/F” value ([1]; nonsmokers (cohort B)) read?
**A.** 5.3 L/h

**Q.** What about the “Caffeine plasma clearance CL/F” value ([1]; smokers (cohort A)) of the same molecule?
**A.** 9.9 L/h

**Q.** What about the “Caffeine clearance, fold higher in smokers than in nonsmokers” value ([1]; smokers versus nonsmokers) of the same molecule?
**A.** approximately 2 fold

**Q.** Which results are given for `Nc1cccc2c1C(=O)N(C1CCC(=O)NC1=O)C2=O` (stereo not shown) [pomalidomide]?
**A.** Metabolism by CYP enzyme [2]: capable of metabolizing pomalidomide; Correlation between caffeine clearance and pomalidomide clearance ([1]; in vivo, study A): good correlation; Difference in incidence of TEAEs between smokers and nonsmokers ([3]; only TEAEs that occurred after pomalidomide dosing): no difference; Safety and tolerability ([3]; single oral dose of 4 mg in healthy male smokers and nonsmokers ≥ 40 to ≤ 80 years old): safe and well tolerated; Deaths ([3]; study A): no deaths; Number of TEAEs suspected of being related to the study drug ([3]; study A): 22; SAEs or severe TEAEs ([3]; study A): No subject experienced an SAE or severe TEAE; Number of TEAEs reported ([3]; study A overall): 37; Subjects reporting TEAEs suspected of being related to the study drug ([3]; study A, 12 subjects): 21.8%; Number of TEAEs of moderate severity ([3]; study A, all presyncope, not considered related to the study drug): 3; Change in pomalidomide exposure (in words) ([4]; coadministration of ketoconazole): mild increase in pomalidomide exposure that was not considered clinically relevant; Change in mean pomalidomide exposure (in words) ([4]; concomitant fluvoxamine and ketoconazole, healthy men): approximately doubled; t1/2 ([4]; prior drug interaction study): 6.1 h; Increase of total drug exposure ([4]; single 4-mg dose with CYP3A inhibitor ketoconazole versus alone): 18.8%; Increase of total drug exposure ([4]; single 4-mg dose with ketoconazole + fluvoxamine versus alone): 145.7%; Fraction of the dose excreted in urine as unchanged drug [5]: < 5.0 % of the administered dose; Renal excretion of pomalidomide-related material [5]: ~73.0 % of the administered dose; AUC(0-inf) ([6]; oral): 1190 ng·h/mL; AUC(0-inf) ([6]; oral, 4 mg): 526 ng·h/mL; Cmax [6, 13]: 49.2 ng/mL; Cmax [6, 14]: 59.5 ng/mL; Vd/F [6, 13]: 65.4 L; Vd/F [6, 14]: 64 L; half-life ([6]; oral, 4 mg, t1/2, pomalidomide 4 mg administered alone): 360 min; half-life ([6]; oral, 4 mg, t1/2, pomalidomide 4 mg administered with fluvoxamine): 786 min; Tmax [6, 13]: 3 h; Tmax [6, 14]: 4.5 h; AUC(0-inf) ([6]; po, 4 mg): 526 ng·h/mL; CL/F ([6]; pomalidomide 4 mg administered alone): 7.6 L/h; CL/F ([6]; pomalidomide 4 mg administered with fluvoxamine): 3.4 L/h; Increase of AUC0-inf [6, 15]: 125.1%; Increase of Cmax [6, 15]: 23.7%; Ratio (%) of geometric means, AUC0-inf ([6]; with fluvoxamine versus alone): 225.1%; Ratio (%) of geometric means, Cmax ([6]; with fluvoxamine versus alone): 123.7%; Cmax ([7]; nonsmokers): 56.3 ng/mL; Cmax ([7]; smokers): 64.4 ng/mL; Vd/F ([7]; nonsmokers): 65.8 L; Vd/F ([7]; smokers): 59.7 L; half-life ([7]; t1/2, nonsmokers): 468 min; half-life ([7]; t1/2, smokers): 288 min; Tmax ([7]; nonsmokers): 3 h; Tmax ([7]; smokers): 1.8 h; CL/F ([7]; nonsmokers): 5.8 L/h; CL/F ([7]; nonsmokers, listed as Pomalidomide): 5.8 (19.6) L/h; Decrease of AUC0-inf (lower in smokers) [7, 16]: 32.3%; Increase of Cmax (higher in smokers) [7, 16]: 14.4%; Ratio (%) of geometric means, AUC0-inf ([7]; smokers/nonsmokers): 67.7%; Ratio (%) of geometric means, Cmax ([7]; smokers/nonsmokers): 114.4%; CL/F ([7]; smokers): 8.6 L/h; CL/F ([7]; smokers, listed as Pomalidomide): 8.6 (32.5) L/h; mean apparent terminal half-life (t1/2) [8]: approximately 7.5 hours; Accumulation (AUC and Cmax) [8, 17]: less than 14.0%; Time to steady state [8, 17]: ≤ 3 days; Dose proportionality of systemic exposure (AUC) ([8]; single dose up to 50 mg): approximately dose‐proportional; Metabolism by CYP enzyme [9]: capable of metabolizing pomalidomide; Metabolism by CYP enzyme [10]: to a minor extent; Safety and tolerability ([11]; single oral 4 mg pomalidomide coadministered with multiple oral 50-mg doses of fluvoxamine, healthy male subjects): safe and well tolerated; Deaths, SAEs, or TEAEs leading to discontinuation ([11]; study B): No deaths, SAEs, or TEAEs leading to discontinuation were reported; TEAEs related to the study drug ([11]; study B): No subject reported at least 1 TEAE related to the study drug; Subjects reporting TEAEs ([11]; study B overall, 1 of 15 subjects): 6.7%; Metabolism by CYP enzyme [12]: to a minor extent

Source: article PMC6175223 (Journal of Clinical Pharmacology, 2018)
